Source: ChEMBL document CHEMBL3108780, “Synthesis, characterization, cytotoxicity and antibacterial activity of an anthracenyl-linked bis(pyrazolyl)methane ligand and its zinc(II) complexes” (Eur J Med Chem, 2014)
In brackets after ≈: the same amount, converted by molar mass.

What was measured:
A549 = assay: Cytotoxicity against human A549 cells after 48 hrs by MTT assay; format: functional, cell-based; conditions: A549, 48 h
Outline: (§1)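 Cells seeded at 2 × 10^4 cells/mL, preincubated 24 h at 37 °C, 5% CO2. Compounds from DMSO mother solutions diluted in complete medium (DMSO ≤0.1%), added at pre-set concentrations with 5-fluorouracil and cisplatin as references. 48 h exposure, then MTT (2.5 mg/mL in PBS) 4 h, SDS/isobutanol/HCl solubilisation overnight, OD 570 nm. Triplicate wells, assays repeated ≥3 times; IC50.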

MDA-MB-435 = assay: Cytotoxicity against human MDA-MB-435 cells after 48 hrs by MTT assay; format: functional, cell-based; conditions: MDA-MB-435, 48 h; outline: as §1
Huh-7 = assay: Cytotoxicity against human HuH7 cells after 48 hrs by MTT assay; format: functional, cell-based; conditions: Huh-7, 48 h; outline: as §1
Pseudomonas putida = assay: Antibacterial activity against Pseudomonas putida ATCC 49128 after 24 hrs by MTT assay; format: functional; conditions: ATCC 49128, 24 h
Outline: (§2)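 Broth microdilution per CLSI; compounds dissolved in DMSO (stock […]) and serially diluted in sterilized liquid medium (50% v/v DMSO in PBS). Inoculum about 10^5 cfu/mL, incubated 37 °C for 24 h. Growth read colorimetrically with MTT dye, OD at 550 nm; MIC50 determined.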

Bacillus spizizenii = assay: Antibacterial activity against Bacillus subtilis ATCC 6633 after 24 hrs by MTT assay; format: functional; conditions: ATCC 6633, 24 h; outline: as §2
Staphylococcus aureus = assay: Antibacterial activity against Staphylococcus aureus ATCC 25923 after 24 hrs by MTT assay; format: functional; conditions: ATCC 25923, 24 h; outline: as §2
Escherichia coli = assay: Antibacterial activity against Escherichia coli ATCC 35218 after 24 hrs by MTT assay; format: functional; conditions: ATCC 35218, 24 h; outline: as §2

Compound | IC50 (A549) [µg/mL] | IC50 (MDA-MB-435) [µg/mL] | IC50 (Huh-7) [µg/mL] | MIC50 (Pseudomonas putida) [µg/mL] | MIC50 (Bacillus spizizenii) [µg/mL] | MIC50 (Staphylococcus aureus) [µg/mL] | MIC50 (Escherichia coli) [µg/mL]
c1ccc2c(C(n3cccn3)n3cccn3)c3ccccc3cc2c1 | 9.77 (≈ 30.1 µM) | 23.8 (≈ 73.3 µM) | 28 (≈ 86.2 µM) | 1.54 (≈ 4.76 µM) | 3.26 (≈ 10 µM) | 2.13 (≈ 6.57 µM) | 4.8 (≈ 14.8 µM)
O=C(N[C@H](CO)[C@H](O)c1ccc([N+](=O)[O-])cc1)C(Cl)Cl [CHLORAMPHENICOL] |  |  |  | 0.182 (≈ 0.563 µM) | 1.25 (≈ 3.88 µM) | 0.499 (≈ 1.54 µM) | 3.04 (≈ 9.41 µM)
O=c1[nH]cc(F)c(=O)[nH]1 [FLUOROURACIL] | 24.9 (≈ 191 µM) | 25.6 (≈ 197 µM) | 20 (≈ 154 µM) |  |  |  | 
